Assays:
Conditions in all cases: read-out: Ki app
Neprilysin = Neprilysin (Homo sapiens, UniProt P08473); assay: Inhibition of human recombinant NEP by fluorescence assay
Outline: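 Recombinant human NEP at 0.15 nM was assayed with 2 μM FAM-[…]TAMRA)-NH2 substrate. Inhibitor was pre-incubated, then substrate added. Fluorescence gave Ki App, with average %CV 43%.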

[1] = biological target: Angiotensin-converting enzyme (Homo sapiens, UniProt P12821); assay: Inhibition of human recombinant ACE by fluorescence assay
Outline: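 Recombinant human ACE at 0.5 nM was incubated with 10 μM MCA-Ala-Ser-Asp-Lys-Dap(DNP)-OH substrate. Buffer was 1 μM Zn(OAc)2, 100 μM TCEP reducing agent, 50 mM Hepes, 300 μM CHAPS and 300 mM NaCl, pH 7.5. Inhibitor was pre-incubated before substrate was added. Fluorescence read-out gave apparent Ki.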

Carboxypeptidase A1 = biological target: T1, Carboxypeptidase A1 (Homo sapiens, UniProt P15085); assay: Inhibition of human recombinant carboxy peptidase A1 by fluorescence assay
T1 sequence (P15085 whole entry): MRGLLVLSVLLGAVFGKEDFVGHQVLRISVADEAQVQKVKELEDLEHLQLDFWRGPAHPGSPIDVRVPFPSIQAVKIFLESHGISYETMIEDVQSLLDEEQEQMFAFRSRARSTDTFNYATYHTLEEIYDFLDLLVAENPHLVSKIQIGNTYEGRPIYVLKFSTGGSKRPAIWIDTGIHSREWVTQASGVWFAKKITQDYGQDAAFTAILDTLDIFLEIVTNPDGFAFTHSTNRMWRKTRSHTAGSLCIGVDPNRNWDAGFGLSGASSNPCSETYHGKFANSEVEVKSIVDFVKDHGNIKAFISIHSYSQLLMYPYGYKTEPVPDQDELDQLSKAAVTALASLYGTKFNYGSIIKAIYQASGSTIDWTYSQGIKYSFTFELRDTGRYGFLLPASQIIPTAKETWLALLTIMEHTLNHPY

[2] = biological target: Angiotensin-converting enzyme 2 (Homo sapiens, UniProt Q9BYF1); assay: Inhibition of human recombinant ACE2 by fluorescence assay
Outline: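 Fluorescence assay with 0.4 nM recombinant human ACE2 and 30 μM MCA-Tyr-Val-Ala-Asp-Ala-Pro-Lys(DNP)-OH substrate. Pre-incubation with inhibitor preceded substrate addition. Apparent Ki was reported, with average %CV 45%. Thiols were diluted from 10 mM stocks in 50% aqueous acetonitrile just before assay.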

Chain of Angiotensin-converting enzyme (P12821 whole entry): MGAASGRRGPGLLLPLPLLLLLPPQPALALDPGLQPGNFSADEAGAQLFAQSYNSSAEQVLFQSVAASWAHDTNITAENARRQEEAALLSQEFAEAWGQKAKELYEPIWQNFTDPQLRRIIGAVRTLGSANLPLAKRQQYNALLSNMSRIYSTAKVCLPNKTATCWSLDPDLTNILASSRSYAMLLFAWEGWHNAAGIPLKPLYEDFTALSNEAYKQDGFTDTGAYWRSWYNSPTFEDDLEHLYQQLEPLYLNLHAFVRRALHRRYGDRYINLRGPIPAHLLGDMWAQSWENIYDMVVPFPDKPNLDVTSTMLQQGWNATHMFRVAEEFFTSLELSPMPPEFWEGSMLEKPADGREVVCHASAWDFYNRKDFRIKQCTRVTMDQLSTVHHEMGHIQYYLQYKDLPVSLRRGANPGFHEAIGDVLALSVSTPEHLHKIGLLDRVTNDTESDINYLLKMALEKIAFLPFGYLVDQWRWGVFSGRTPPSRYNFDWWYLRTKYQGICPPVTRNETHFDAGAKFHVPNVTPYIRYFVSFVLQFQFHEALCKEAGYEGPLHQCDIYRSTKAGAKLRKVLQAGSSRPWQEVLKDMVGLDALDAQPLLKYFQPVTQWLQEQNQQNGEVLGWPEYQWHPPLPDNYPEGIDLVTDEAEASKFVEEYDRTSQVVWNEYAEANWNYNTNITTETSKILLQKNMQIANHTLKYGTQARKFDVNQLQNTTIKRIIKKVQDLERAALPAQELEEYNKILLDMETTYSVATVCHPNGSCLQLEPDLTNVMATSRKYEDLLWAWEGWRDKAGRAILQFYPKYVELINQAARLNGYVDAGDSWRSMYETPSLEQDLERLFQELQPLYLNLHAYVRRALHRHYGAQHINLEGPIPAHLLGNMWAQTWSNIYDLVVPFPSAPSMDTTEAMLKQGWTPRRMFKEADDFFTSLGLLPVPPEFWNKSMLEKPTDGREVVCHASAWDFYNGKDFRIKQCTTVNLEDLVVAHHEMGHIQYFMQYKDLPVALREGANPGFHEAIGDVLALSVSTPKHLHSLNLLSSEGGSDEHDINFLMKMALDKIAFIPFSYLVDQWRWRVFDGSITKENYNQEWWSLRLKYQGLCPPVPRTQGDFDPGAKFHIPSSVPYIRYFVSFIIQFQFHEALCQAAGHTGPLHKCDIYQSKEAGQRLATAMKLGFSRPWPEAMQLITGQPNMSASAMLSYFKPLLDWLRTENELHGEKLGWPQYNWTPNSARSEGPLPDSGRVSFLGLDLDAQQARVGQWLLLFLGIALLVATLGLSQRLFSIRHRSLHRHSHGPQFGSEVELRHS
Chain of Angiotensin-converting enzyme 2 (Q9BYF1 whole entry): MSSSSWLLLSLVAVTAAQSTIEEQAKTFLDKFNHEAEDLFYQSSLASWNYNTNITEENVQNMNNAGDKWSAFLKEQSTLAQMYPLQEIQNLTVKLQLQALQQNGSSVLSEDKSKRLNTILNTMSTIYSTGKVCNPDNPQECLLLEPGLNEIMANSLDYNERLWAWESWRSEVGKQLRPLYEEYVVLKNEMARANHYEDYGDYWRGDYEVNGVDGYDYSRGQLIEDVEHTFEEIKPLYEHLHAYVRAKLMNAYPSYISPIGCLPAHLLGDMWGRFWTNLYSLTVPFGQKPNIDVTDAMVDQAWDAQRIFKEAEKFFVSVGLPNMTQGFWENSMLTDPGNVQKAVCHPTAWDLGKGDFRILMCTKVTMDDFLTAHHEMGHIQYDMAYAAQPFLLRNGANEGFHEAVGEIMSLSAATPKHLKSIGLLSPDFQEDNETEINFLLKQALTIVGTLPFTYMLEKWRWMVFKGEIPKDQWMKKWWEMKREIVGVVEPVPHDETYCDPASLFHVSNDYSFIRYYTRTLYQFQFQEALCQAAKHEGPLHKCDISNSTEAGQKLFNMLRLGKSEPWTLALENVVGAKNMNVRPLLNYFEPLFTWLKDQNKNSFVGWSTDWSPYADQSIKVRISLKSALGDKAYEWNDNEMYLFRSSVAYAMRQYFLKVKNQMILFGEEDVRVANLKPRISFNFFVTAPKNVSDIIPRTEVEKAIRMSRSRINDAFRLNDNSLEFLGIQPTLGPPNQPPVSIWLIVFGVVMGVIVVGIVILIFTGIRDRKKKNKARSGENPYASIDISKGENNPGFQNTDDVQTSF
Chain of Neprilysin (P08473 whole entry): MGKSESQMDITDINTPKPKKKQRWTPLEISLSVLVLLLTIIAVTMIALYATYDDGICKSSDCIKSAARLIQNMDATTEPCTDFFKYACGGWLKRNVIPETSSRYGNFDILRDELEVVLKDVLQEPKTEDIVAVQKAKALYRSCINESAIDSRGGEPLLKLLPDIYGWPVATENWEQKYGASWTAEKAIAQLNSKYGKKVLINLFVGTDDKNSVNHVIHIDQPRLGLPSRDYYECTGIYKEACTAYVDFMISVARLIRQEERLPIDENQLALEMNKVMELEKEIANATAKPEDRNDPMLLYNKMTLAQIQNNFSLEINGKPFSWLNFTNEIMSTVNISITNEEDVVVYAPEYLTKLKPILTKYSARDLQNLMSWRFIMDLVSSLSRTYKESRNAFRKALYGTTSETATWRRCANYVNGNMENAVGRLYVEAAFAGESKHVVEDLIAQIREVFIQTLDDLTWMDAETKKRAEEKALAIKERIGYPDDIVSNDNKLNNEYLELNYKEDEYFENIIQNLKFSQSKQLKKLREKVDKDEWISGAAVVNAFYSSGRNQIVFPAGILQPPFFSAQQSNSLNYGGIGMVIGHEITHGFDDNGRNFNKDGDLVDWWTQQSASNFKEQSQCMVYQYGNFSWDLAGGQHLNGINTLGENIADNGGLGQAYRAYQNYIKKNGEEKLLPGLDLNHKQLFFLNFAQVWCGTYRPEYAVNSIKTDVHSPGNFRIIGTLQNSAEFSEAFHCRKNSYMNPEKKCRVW

SMILES	Ki (Neprilysin) [µM]	Ki [1] [µM]	Ki (Carboxypeptidase A1) [µM]	Ki [2] [µM]
O=C(O)[C@H](Cc1ccc(-c2ccccc2)cc1)NC(=O)[C@@H](S)C1CCCCC1	1.3	13	12	0.065
O=C(O)[C@H](Cc1ccc(-c2ccccc2)cc1)NC(=O)[C@@H](S)CC1CCCCC1	0.13	0.84	17	0.42
CC[C@H](S)C(=O)N[C@@H](Cc1ccc(-c2ccccc2)cc1)C(=O)O	0.0008	0.0086	9.3	0.0014
O=C(N[C@@H](Cc1ccc(-c2ccccc2)cc1)C(=O)O)[C@H](S)Cc1ccccc1	0.0013	0.52	0.31	1.4
O=C(O)[C@H](Cc1ccc(-c2ccccc2)cc1)NC(=O)[C@@H](S)C1CCC1	0.0054	0.62	12	0.0024
O=C(O)[C@H](Cc1ccc(-c2ccccc2)cc1)NC(=O)[C@@H](S)C1CCCC1	0.038	0.7	12	0.0018
C[C@H](S)C(=O)N[C@@H](Cc1ccc(-c2ccccc2)cc1)C(=O)O	0.023	0.021	14	0.0069
CC[C@@H](C)[C@H](S)C(=O)N[C@@H](Cc1ccc(-c2ccccc2)cc1)C(=O)O	0.027	0.49	11	0.0015
CCCC[C@H](S)C(=O)N[C@@H](Cc1ccc(-c2ccccc2)cc1)C(=O)O	0.0012	0.0093	8.9	0.0018
CC(C)(S)C(=O)N[C@@H](Cc1ccc(-c2ccccc2)cc1)C(=O)O	0.73	3.4	–	2.3
O=C(O)[C@H](Cc1ccc(-c2ccccc2)cc1)NC(=O)[C@@H](S)Cc1ccccc1	0.0011	0.03	1.2	0.086

Continued, values first:

Ki (Neprilysin) [µM]	Ki [1] [µM]	Ki (Carboxypeptidase A1) [µM]	Ki [2] [µM]	SMILES
0.14	0.21	32	0.55	O=C(O)[C@H](Cc1ccc(-c2ccccc2)cc1)NC(=O)[C@@H](S)Cc1ccc2ccccc2c1
0.013	0.2	17	0.0015	CC(C)[C@H](S)C(=O)N[C@@H](Cc1ccc(-c2ccccc2)cc1)C(=O)O
0.0026	0.093	5	0.86	O=C(O)[C@H](Cc1ccc(-c2ccccc2)cc1)NC(=O)[C@@H](S)CCc1ccccc1
0.013	0.016	1.7	0.32	O=C(CS)N[C@@H](Cc1ccc(-c2ccccc2)cc1)C(=O)O
0.0026	2.7	22	0.0071	CC(C)(C)C[C@H](S)C(=O)N[C@@H](Cc1ccc(-c2ccccc2)cc1)C(=O)O
0.0024	0.2	15	0.0016	CC[C@H](C)[C@H](S)C(=O)N[C@@H](Cc1ccc(-c2ccccc2)cc1)C(=O)O
0.00028	0.0032	11	0.0014	CC(C)C[C@H](S)C(=O)N[C@@H](Cc1ccc(-c2ccccc2)cc1)C(=O)O
0.41	> 10	–	0.084	O=C(O)[C@H](Cc1ccc(-c2ccccc2)cc1)NC(=O)[C@@H](S)c1ccccc1

— ChEMBL document CHEMBL1142293, “Thiol-based angiotensin-converting enzyme 2 inhibitors: P1 modifications for the exploration of the S1 subsite” (Bioorg Med Chem Lett, 2008)
